Columns and labels:
Daudi = experiment: Cytotoxic concentration to inhibit replication in daudi cells; type: functional; conditions: Homo sapiens
Human alphaherpesvirus 2 [1] = experiment: Effective concentration required to inhibit herpes simplex virus 2 in HFF cells in cytopathic effect (CPE) assay; type: functional, organism-based; conditions: Human alphaherpesvirus 2, HFF
In short: (§1)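 HSV-1 and HSV-2 assayed in HFF cells by cytopathic effect (CPE) inhibition and by plaque reduction. Cytotoxicity measured in HFF cells. Single experiments unless specified otherwise.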

Human gammaherpesvirus 4 [2] = experiment: Effective concentration required to inhibit Epstein-barr virus replication in daudi cells in viral capsid immunofluorescence ELISA; type: functional, organism-based; conditions: human gammaherpesvirus 4, Daudi
Human alphaherpesvirus 1 [3] = experiment: Effective concentration required to inhibit herpes simplex virus 1 in vero cells in plaque reduction assay; type: functional, organism-based; conditions: Human alphaherpesvirus 1, Vero
In short: (§2)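 HSV-1 and HSV-2 assayed in Vero cells by plaque reduction. Single experiments unless specified otherwise.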

Human gammaherpesvirus 4 [4] = experiment: Effective concentration required to inhibit Epstein-barr virus replication in H-1 cells in DNA hybridization assay; type: functional, organism-based; conditions: human gammaherpesvirus 4, H-1
In short: (§3)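 EBV assayed in H-1 cells by DNA hybridization. Cytotoxicity determined separately in CEM cells. Single experiments unless specified otherwise.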

Hepatitis B virus = experiment: Effective concentration required to inhibit hepatitis B virus replication in 2.2.15 cells in DNA hybridization assay; type: functional, organism-based; conditions: HepG2 2.2.15
In short: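 HBV assayed in 2.2.15 cells by DNA hybridization. CC50 values are those from the EBV/H-1 cytotoxicity determination, run in CEM cells. Single experiments unless specified otherwise.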

Human alphaherpesvirus 1 [5] = experiment: Effective concentration required to inhibit herpes simplex virus 1 in HFF cells in cytopathic effect (CPE) assay; type: functional, organism-based; conditions: Human alphaherpesvirus 1, HFF; in short: as §1
[6] = Effective concentration required to inhibit varicella zoster virus replication in HFF cells; type: functional, cell-based; conditions: Human alphaherpesvirus 3, HFF
In short: (§4)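 VZV assayed in HFF cells by cytopathic effect (CPE) inhibition or by plaque reduction. Single experiments unless specified otherwise.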

Human betaherpesvirus 5 [7] = experiment: Effective concentration for antiviral activity against towne strain of human cytomegalovirus in plaque reduction assay; type: functional, organism-based
In short: (§5)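 Human CMV (Towne and AD169 strains) grown in HFF cell culture; antiviral effect read by plaque reduction or by cytopathic effect (CPE) inhibition. Cytotoxicity measured in HFF cells. Single experiments unless specified otherwise.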

KB (Homo sapiens) = experiment: Cytotoxic concentration required to inhibit KB cells
Human betaherpesvirus 5 [8] = experiment: Effective concentration for antiviral activity against AD169 strain of human cytomegalovirus in plaque reduction assay; type: functional, organism-based; in short: as §5
Human alphaherpesvirus 1 [9] = experiment: Effective concentration required to inhibit herpes simplex virus 1 in BSC-1 cells in ELISA; type: functional, organism-based; conditions: Human alphaherpesvirus 1, BSC-1
In short: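 HSV-1 assayed in BSC-1 cells with ELISA read-out; cytotoxicity in these assays determined in KB cells. Single experiments unless specified otherwise.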

HFF [10] = experiment: Cytotoxic concentration against AD169 strain of human cytomegalovirus infected HFF cells of human (by cytopathic effect inhibition assay); type: functional; in short: as §5
HFF [11] = experiment: Cytotoxic concentration against town strain of human cytomegalovirus infected HFF cells of human (visual cytotoxicity); type: functional; in short: as §5
Human alphaherpesvirus 2 [12] = experiment: Effective concentration required to inhibit herpes simplex virus 2 in vero cells in plaque reduction assay; type: functional, organism-based; conditions: Human alphaherpesvirus 2, Vero; in short: as §2
[13] = Cytotoxic concentration to inhibit replication in H-1 cells (in CEM cells); type: functional; conditions: Homo sapiens, CCRF-CEM; in short: as §3
HFF [14] = experiment: Cytotoxic concentration against AD169 strain of human cytomegalovirus infected HFF cells of human (by neutral red uptake); type: functional
HFF [15] = experiment: Cytotoxic concentration against towne strain of human cytomegalovirus infected HFF cells of human (visual cytotoxicity); type: functional; in short: as §5
[16] = Effective concentration required to inhibit varicella zoster virus replication in HFF cells in cytopathic reduction assay; type: functional, cell-based; conditions: Human alphaherpesvirus 3, HFF; in short: as §4
[17] = Effective concentration required to inhibit varicella zoster virus replication in HFF cells in plaque reduction assay; type: functional, cell-based; conditions: Human alphaherpesvirus 3, HFF; in short: as §4
MEF = experiment: Cytotoxic concentration against murine cytomegalovirus infected MEF cells; type: functional; conditions: Mus musculus
HFF [18] = experiment: Cytotoxic concentration to inhibit herpes simplex virus 1 infected HFF cells; type: functional; conditions: Homo sapiens; in short: as §1
HFF [19] = experiment: Cytotoxic concentration to inhibit herpes simplex virus 2 infected HFF cells; type: functional; conditions: Homo sapiens; in short: as §1
Vero [20] = experiment: Cytotoxic concentration required to inhibit herpes simplex virus 1 infected vero cells; type: functional; conditions: Chlorocebus sabaeus
HFF [21] = experiment: Cytotoxic concentration to inhibit Herpes simplex virus 1 infected HFF cells; type: functional; conditions: Homo sapiens; in short: as §1
HFF [22] = experiment: Cytotoxic concentration to inhibit Herpes simplex virus 2 infected HFF cells; type: functional; conditions: Homo sapiens; in short: as §1
Vero [23] = experiment: Cytotoxic concentration required to inhibit herpes simplex virus 2 infected vero cells; type: functional; conditions: Chlorocebus sabaeus
HFF [24] = experiment: Cytotoxic concentration to inhibit replication in HFF cells in cytopathic effect inhibition assay; type: functional; conditions: Homo sapiens; in short: as §5
HFF [25] = experiment: Cytotoxic concentration against towne strain of human cytomegalovirus infected HFF cells of human (visual cytotoxicity); range=100-200; type: functional; in short: as §5
Homo sapiens = organism: Homo sapiens; experiment: Cytotoxic concentration to inhibit replication in 2.2.15 cells; type: functional; conditions: HepG2 2.2.15

Structure (SMILES) | CC50 (Daudi) | EC50 (Human alphaherpesvirus 2 [1]) | EC50 (Human gammaherpesvirus 4 [2]) | EC50 (Human alphaherpesvirus 1 [3]) | EC50 (Human gammaherpesvirus 4 [4]) | EC50 (Hepatitis B virus) | EC50 (Human alphaherpesvirus 1 [5]) | EC50 [6] | EC50 (Human betaherpesvirus 5 [7]) | CC50 (KB (Homo sapiens)) | EC50 (Human betaherpesvirus 5 [8]) | EC50 (Human alphaherpesvirus 1 [9]) | EC50 (Human alphaherpesvirus 2 [12]) | CC50 [13] | CC50 (HFF [14]) | CC50 (HFF [15]) | CC50 (MEF) | other results
Nc1nc(O)c2ncn(/C=C3\CC3(CO)COP(=O)(O)O)c2n1 (stereo not drawn) | > 146 µM | > 291 µM | > 146 µM | > 50 µM | > 20 µM | > 20 µM | > 291 µM | > 291 µM | > 100 µM | > 100 µM | > 291 µM | > 100 µM | > 50 µM | > 100 µM | – | – | – | CC50 (HFF [10]): > 291 µM; CC50 (HFF [11]): > 100 µM
COC(=O)C(C)NP(=O)(OCC1(CO)C/C1=C/n1cnc2c(O)nc(N)nc21)Oc1ccccc1 (stereo not drawn) | > 198 µM | > 198 µM | > 99 µM | > 50 µM | 3.4 µM | 4.1 µM | > 198 µM | – | 3.6 µM | > 100 µM | 8.1 µM | > 100 µM | > 50 µM | 35 µM | > 198 µM | > 100 µM | > 198 µM | EC50 [16]: 6.3 µM; EC50 [17]: 7.3 µM
Nc1nc(O)c2ncn(/C=C3/CC3(CO)COP(=O)(O)O)c2n1 (stereo not drawn) | > 146 µM | 23.3 µM | > 146 µM | 50 µM | 2.3 µM | 15 µM | 9.9 µM | > 291 µM | 0.25 µM | > 100 µM | 1.1 µM | > 100 µM | > 50 µM | 62 µM | > 291 µM | 100 µM | 175 µM | CC50 (HFF [18]): > 291 µM; CC50 (HFF [19]): > 291 µM
Nc1nc(O)c2ncn(/C=C3/CC34COP(=O)(O)OC4)c2n1 (stereo not drawn) | > 150 µM | 242 µM | 0.96 µM | 16 µM | > 20 µM | 0.8 µM | > 301 µM | > 301 µM | 20 µM | > 100 µM | 6 µM | 20 µM | 22 µM | > 100 µM | > 301 µM | > 100 µM | > 301 µM | CC50 (Vero [20]): > 100 µM
Nc1nc2c(ncn2COCCO)c(=O)[nH]1 [ACYCLOVIR] | > 222 µM | 6.7 µM | 1.1 µM | 13.5 µM | – | – | 0.9 µM | 1.6 µM | – | > 100 µM | – | 1.5 µM | 32.3 µM | – | – | – | – | CC50 (HFF [21]): > 444 µM; CC50 (HFF [22]): > 444 µM; CC50 (Vero [23]): > 200 µM; CC50 (Vero [20]): > 200 µM; CC50 (HFF [24]): > 444 µM
Nc1nc2c(ncn2/C=C2/CC2(CO)CO)c(=O)[nH]1 [FILOCICLOVIR] | 74 µM | > 380 µM | – | > 50 µM | – | > 10 µM | > 380 µM | > 380 µM | 0.33 µM | > 100 µM | 0.49 µM | > 100 µM | > 50 µM | > 50 µM | > 380 µM | – | > 380 µM | CC50 (HFF [25]): 200 µM
Nc1nc2c(ncn2COC(CO)CO)c(=O)[nH]1 [GANCICLOVIR] | – | – | – | – | 5 µM | – | – | – | 2.1 µM | – | 1.6 µM | – | – | – | > 392 µM | – | > 392 µM | CC50 (HFF [11]): > 100 µM
Nc1ccn([C@@H]2CS[C@H](CO)O2)c(=O)n1 [LAMIVUDINE] | – | – | – | – | – | 0.05 µM | – | – | – | – | – | – | – | – | – | – | – | CC50 (Homo sapiens): > 100 µM

Reference: ChEMBL document CHEMBL1139499, “Nucleotides and pronucleotides of 2,2-bis(hydroxymethyl)methylenecyclopropane analogues of purine nucleosides: synthesis and antiviral activity” (J Med Chem, 2005)
